The source made the active and inactive calls. No cut-off for these calls is given here. Bounds are passed on as bounds.

Here are results for 19 molecules from ChEMBL document CHEMBL2157903, “2-Arylbenzofuran-based molecules as multipotent Alzheimer's disease modifying agents” (Eur J Med Chem, 2012).

One experiment deals with Acetylcholinesterase (Homo sapiens, UniProt P22303). Briefly: Inhibition of human recombinant AChE using acetylthiocholine iodide as substrate preincubated for 20 mins prior to substrate addition by Ellman's method. The procedure, abridged:
(§1)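 Ellman method with acetylthiocholine iodide (AChE) or butyrylthiocholine iodide (BuChE) as substrate. Enzyme and inhibitor preincubated 20 min at 37 °C before substrate addition. Blanks without enzyme corrected for non-enzymatic hydrolysis. Five inhibitor concentrations giving 20-80% inhibition. IC50 from linear regression of % inhibition vs log final concentration. Mean of two or three independent measurements, each in triplicate.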

For experiment [1], the target named is T1, Cannabinoid receptor 1 (Homo sapiens, UniProt P21554). Briefly: Displacement of [3H]CP-55940 from human recombinant CB1 receptor expressed in HEK293 cells after 90 mins. Format: cell-based. The procedure, abridged:
(§2)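 Membranes from HEK-293 cells stably expressing human recombinant CB1 (Bmax 2.5 pmol/mg) or CB2 (Bmax 4.7 pmol/mg). Incubated with [3H]-CP-55,940 (CB1 0.14 nM, Kd 0.18 nM; CB2 0.084 nM, Kd 0.31 nM) and increasing compound concentrations for 90 min at 30 °C. Non-specific binding defined with 10 […] 55212-2. IC50 by non-linear regression, converted to Ki by Cheng-Prusoff. Means of at least n = 3.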

The target of experiment [2] is T2, Cannabinoid receptor 2 (Homo sapiens, UniProt P34972). Briefly: Displacement of [3H]CP-55940 from human recombinant CB2 receptor expressed in HEK293 cells after 90 mins. Format: cell-based. The procedure, abridged: as §2
T2 sequence (P34972 whole entry): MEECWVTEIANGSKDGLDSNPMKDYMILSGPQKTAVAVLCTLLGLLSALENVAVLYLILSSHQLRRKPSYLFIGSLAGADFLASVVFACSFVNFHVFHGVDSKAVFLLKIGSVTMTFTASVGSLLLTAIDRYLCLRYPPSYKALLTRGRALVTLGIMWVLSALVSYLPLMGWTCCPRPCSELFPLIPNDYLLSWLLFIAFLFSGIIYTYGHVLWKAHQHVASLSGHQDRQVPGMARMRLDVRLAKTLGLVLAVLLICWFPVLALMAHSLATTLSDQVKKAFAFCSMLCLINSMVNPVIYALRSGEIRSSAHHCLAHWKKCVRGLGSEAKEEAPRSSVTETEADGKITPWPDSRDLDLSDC
In general terms: Loss of bound radioactivity is the signal in a displacement assay; it reports binding, not function.

The target in experiment [3] is T2, Cannabinoid receptor 2. Nature of the experiment: Displacement of [3H]CP-55940 from human recombinant CB2 receptor expressed in HEK293 cells at 10 uM after 90 mins. Type of experiment: cell-based.
The target of a further experiment is Cholinesterase (Homo sapiens, UniProt P06276). Briefly: Inhibition of human serum BuChE using butyrylthiocholine iodide as substrate preincubated for 20 mins prior to substrate addition by Ellman's method. The procedure, abridged:
as §1
For orientation: In Ellman's method for cholinesterases, released thiocholine reacts with DTNB.

Experiment [4] is described as follows: Inhibition of amyloid beta (25 to 35) fibril formation at 10 uM incubated up to 6 hrs by UV-Vis spectrophotometric analysis. The procedure, abridged: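 Aβ25-35 at 100 μM final, in 10 mM phosphate buffer pH 7.2, sonicated 1 min on addition. Compound added in MeOH at 10 μM final, with curcumin reference alongside. Polymerization followed by UV-vis at 190-380 nm over 0-6 h. Spectra of compound alone were subtracted. At least three independent runs.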

The target of experiment [5] is T1, Cannabinoid receptor 1. Briefly: Displacement of [3H]CP-55940 from human recombinant CB1 receptor expressed in HEK293 cells at 10 uM after 90 mins. Type of experiment: cell-based. The procedure, abridged: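 Membranes from HEK-293 cells stably expressing human recombinant CB1 or CB2 were incubated with [³H]-CP-55,940 (0.14 nM for CB1; 0.084 nM for CB2) plus test compound for 90 min at 30 °C. Non-specific binding was defined with WIN 55212-2. Percent displacement of bound radioligand at the maximum tested concentration is reported. At least n = 3 experiments.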

Experiment [6] in a line: Inhibition of amyloid beta (25 to 35) fibril formation incubated up to 6 hrs by UV-Vis spectrophotometric analysis. The procedure, abridged: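 Aβ25-35, sonicated 1 min, was mixed in 10 mM phosphate buffer (pH 7.2) with compound added in MeOH, on ice. Polymerization was followed by UV-visible spectroscopy at 190–380 nm over 0–6 h. Compound-alone spectra were subtracted, and peptide-alone and curcumin controls were run in parallel. IC50 (0.1–50 range) came from a sigmoidal least-squares fit. At least three independent runs.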

Chain of Cholinesterase (P06276 whole entry): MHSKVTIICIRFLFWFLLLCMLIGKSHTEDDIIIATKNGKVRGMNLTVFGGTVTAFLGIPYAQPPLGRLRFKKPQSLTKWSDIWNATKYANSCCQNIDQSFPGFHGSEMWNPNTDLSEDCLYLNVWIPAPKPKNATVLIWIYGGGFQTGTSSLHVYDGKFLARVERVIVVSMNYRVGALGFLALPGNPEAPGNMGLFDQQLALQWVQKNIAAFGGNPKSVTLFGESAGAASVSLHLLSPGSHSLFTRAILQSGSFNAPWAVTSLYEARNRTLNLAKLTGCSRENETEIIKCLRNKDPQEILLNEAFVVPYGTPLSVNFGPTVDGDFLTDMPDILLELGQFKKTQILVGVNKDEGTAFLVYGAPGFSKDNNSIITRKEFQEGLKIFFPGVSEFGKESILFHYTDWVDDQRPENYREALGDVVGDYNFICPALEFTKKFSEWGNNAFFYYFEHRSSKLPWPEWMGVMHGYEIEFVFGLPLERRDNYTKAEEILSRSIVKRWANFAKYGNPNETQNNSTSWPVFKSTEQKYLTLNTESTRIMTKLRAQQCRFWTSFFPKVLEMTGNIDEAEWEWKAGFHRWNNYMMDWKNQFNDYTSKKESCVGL
Chain of Acetylcholinesterase (P22303 whole entry): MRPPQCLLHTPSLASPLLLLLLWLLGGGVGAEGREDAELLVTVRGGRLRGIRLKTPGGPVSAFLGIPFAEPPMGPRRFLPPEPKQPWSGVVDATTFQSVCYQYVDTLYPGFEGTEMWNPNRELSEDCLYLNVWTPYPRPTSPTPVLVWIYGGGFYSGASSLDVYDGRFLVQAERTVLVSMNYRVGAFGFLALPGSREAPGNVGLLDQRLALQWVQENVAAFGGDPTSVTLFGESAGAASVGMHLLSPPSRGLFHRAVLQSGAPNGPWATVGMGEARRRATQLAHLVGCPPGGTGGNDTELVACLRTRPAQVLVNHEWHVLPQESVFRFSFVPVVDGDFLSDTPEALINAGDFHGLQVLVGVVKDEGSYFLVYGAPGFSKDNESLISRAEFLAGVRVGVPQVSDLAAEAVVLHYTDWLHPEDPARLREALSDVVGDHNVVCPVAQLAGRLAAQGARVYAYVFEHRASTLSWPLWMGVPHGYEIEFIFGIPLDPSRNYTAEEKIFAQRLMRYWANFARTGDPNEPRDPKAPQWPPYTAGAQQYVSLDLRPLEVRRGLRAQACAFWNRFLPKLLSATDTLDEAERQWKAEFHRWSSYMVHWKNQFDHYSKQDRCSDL
T1 sequence (P21554 whole entry): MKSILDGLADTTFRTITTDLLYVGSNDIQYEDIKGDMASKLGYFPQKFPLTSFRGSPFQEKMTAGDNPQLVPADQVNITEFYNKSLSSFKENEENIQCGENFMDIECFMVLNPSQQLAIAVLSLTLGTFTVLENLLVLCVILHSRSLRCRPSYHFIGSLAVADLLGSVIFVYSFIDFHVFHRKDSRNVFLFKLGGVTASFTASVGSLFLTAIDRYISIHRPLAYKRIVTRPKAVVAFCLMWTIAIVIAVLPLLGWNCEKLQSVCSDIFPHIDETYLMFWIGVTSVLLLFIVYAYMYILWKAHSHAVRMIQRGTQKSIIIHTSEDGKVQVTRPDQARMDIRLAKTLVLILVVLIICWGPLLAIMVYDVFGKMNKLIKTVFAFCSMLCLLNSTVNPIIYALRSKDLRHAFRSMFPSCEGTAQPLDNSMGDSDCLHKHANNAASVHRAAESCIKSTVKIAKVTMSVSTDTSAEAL

As to `CN(CCCCCCCOc1ccc(-c2oc3ccccc3c2C(=O)c2ccc(OCCN3CCOCC3)cc2)cc1)Cc1ccccc1`, the IC50 at Acetylcholinesterase (read-out: IC50) was 39 µM; at Cholinesterase, 21 µM. The figures for the EC50 at Cannabinoid receptor 1 [1] and at Cannabinoid receptor 2 [2] were 1.37 µM and 2.27 µM, respectively. The Ki is 550 nM on Cannabinoid receptor 1 [1] and 580 nM at Cannabinoid receptor 2 [2]. The Activity came to 70.6% on Cannabinoid receptor 2 [3] and 83.1% on Cannabinoid receptor 1 [5]. The inhibition result in experiment [4] was “Active”.

On to `CN(CCCCCCCOc1ccc(-c2oc3ccccc3c2C(=O)c2cccc3ccccc23)cc1)Cc1ccccc1`, for which the values for the IC50 on Acetylcholinesterase (read-out: IC50) and on Cholinesterase were 101 µM and 60.1 µM, respectively. The EC50 on Cannabinoid receptor 1 [1] and at Cannabinoid receptor 2 [2] was above 10 µM throughout. Moreover, the Ki on Cannabinoid receptor 1 [1] and on Cannabinoid receptor 2 [2] was above 10000 nM throughout. In addition, the Activity is 8.9% on Cannabinoid receptor 2 [3] and 13.8% at Cannabinoid receptor 1 [5]. For the same molecule, the inhibition in experiment [4] came to 48%.

With `COc1cccc(C(=O)c2c(-c3cccc(OCCCCCCCN(C)Cc4ccccc4)c3)oc3ccccc23)c1OC`, the values for the IC50 result at Acetylcholinesterase and against Cholinesterase were “Not Active” and 3.01 µM, respectively. The outcome on Cannabinoid receptor 1 [1] and at Cannabinoid receptor 2 [2] was inactive.

Turning to `CN(CCCCCCCCOc1ccc(-c2cc3ccccc3o2)cc1)Cc1ccccc1`, the values for the IC50 result at Acetylcholinesterase and against Cholinesterase were “Not Active” and 7.47 µM, respectively. Further, in experiment [4], the inhibition entry is “Active”.

As for `Cc1ccc(C(=O)c2c(-c3cccc(OCCCCCCCN(C)Cc4ccccc4)c3)oc3ccccc23)cc1`, the IC50 entry is “Not Active” on Acetylcholinesterase and 43.9 µM against Cholinesterase. Also, the outcome at Cannabinoid receptor 1 [1] and at Cannabinoid receptor 2 [2] was inactive.

For `COc1cccc(C(=O)c2c(-c3cccc(OCCCCCCCN(C)Cc4ccccc4)c3)oc3ccccc23)c1`, the IC50 entry was “Not Active” on Acetylcholinesterase and 1.37 µM against Cholinesterase. For the same molecule, the outcome on Cannabinoid receptor 1 [1] and on Cannabinoid receptor 2 [2] was inactive.

On to `CCN(CC)Cc1ccc(C(=O)c2c(-c3ccc(OCCCCCCCN(C)Cc4ccccc4)cc3)oc3ccccc23)cc1`, for which the IC50 amounted to 100 µM on Acetylcholinesterase (read-out: IC50) and 9.42 µM on Cholinesterase. Moreover, the EC50 is above 10 µM on Cannabinoid receptor 1 [1] and 4.4 µM on Cannabinoid receptor 2 [2]. For the same molecule, the Ki at Cannabinoid receptor 1 [1] is above 10000 nM; at Cannabinoid receptor 2 [2] it was 1120 nM. In addition, the figures for the Activity on Cannabinoid receptor 2 [3] and at Cannabinoid receptor 1 [5] were 65.2% and 47.7%, respectively. The inhibition entry in experiment [4] was “Active”.

As to `CN(CCCCCOc1ccc(-c2cc3ccccc3o2)cc1)Cc1ccccc1`, the IC50 on Acetylcholinesterase (read-out: IC50) was 215 µM; on Cholinesterase, 6.6 µM. Besides, in experiment [4], the inhibition entry is “Active”.

With `CCN(CC)Cc1cccc(C(=O)c2c(-c3ccc(OCCCCCCCN(C)Cc4ccccc4)cc3)oc3ccccc23)c1`, the IC50 worked out at 53 µM on Acetylcholinesterase (read-out: IC50) and 3.18 µM against Cholinesterase. Also, the EC50 on Cannabinoid receptor 1 [1] and at Cannabinoid receptor 2 [2] was above 10 µM each time. The Ki on Cannabinoid receptor 1 [1] and on Cannabinoid receptor 2 [2] was above 10000 nM in each case. Further, the figures for the Activity at Cannabinoid receptor 2 [3] and at Cannabinoid receptor 1 [5] were 47.3% and 29.8%, respectively. Moreover, the inhibition result in experiment [4] was “Active”.

Take `CN(CCCCCCCOc1ccc(-c2oc3ccccc3c2C(=O)c2ccc3ccccc3c2)cc1)Cc1ccccc1`: the IC50 result at Acetylcholinesterase is “Not Active”; against Cholinesterase, 89.1 µM. Also, the EC50 on Cannabinoid receptor 1 [1] and at Cannabinoid receptor 2 [2] was above 10 µM each time. For the same molecule, the Ki at Cannabinoid receptor 1 [1] and on Cannabinoid receptor 2 [2] was above 10000 nM in each case. Also, the Activity was determined as 6.87% at Cannabinoid receptor 2 [3] and 35.1% at Cannabinoid receptor 1 [5].

Regarding `CCN(CC)CCOc1ccc(C(=O)c2c(-c3ccc(OCCCCCCCN(C)Cc4ccccc4)cc3)oc3ccccc23)cc1`, the IC50 on Acetylcholinesterase (read-out: IC50) amounted to 78 µM; on Cholinesterase it was 23 µM. Further, the EC50 was above 10 µM at Cannabinoid receptor 1 [1] and 4.65 µM at Cannabinoid receptor 2 [2]. Also, the Ki on Cannabinoid receptor 1 [1] was above 10000 nM; at Cannabinoid receptor 2 [2] it was 1180 nM. In addition, the Activity at Cannabinoid receptor 2 [3] came out at 92%; at Cannabinoid receptor 1 [5], 35.2%. In addition, the inhibition entry in experiment [4] is “Active”.

`COc1cc(/C=C/C(=O)CC(=O)/C=C/c2ccc(O)c(OC)c2)ccc1O` [CURCUMIN] showed an IC50 in experiment [6] of 10 µM.

With `COc1cc(OC)cc(C(=O)c2c(-c3cccc(OCCCCCCCN(C)Cc4ccccc4)c3)oc3ccccc23)c1`, the IC50 entry on Acetylcholinesterase was “Not Active”; against Cholinesterase it was 0.048 µM. Moreover, the outcome on Cannabinoid receptor 1 [1] and at Cannabinoid receptor 2 [2] was inactive.

Consider `COc1ccccc1C(=O)c1c(-c2cccc(OCCCCCCCN(C)Cc3ccccc3)c2)oc2ccccc12`, for which the results for the IC50 result at Acetylcholinesterase and at Cholinesterase were “Not Active” and 1.97 µM, respectively. The result at Cannabinoid receptor 1 [1] and at Cannabinoid receptor 2 [2] was inactive.

On to `CN(CCCOc1ccc(-c2cc3ccccc3o2)cc1)Cc1ccccc1`, for which the IC50 result at Acetylcholinesterase was “Not Active”; against Cholinesterase, 136 µM. The inhibition result in experiment [4] is “Active”.

Take `CN(CCCCCCCCCOc1ccc(-c2cc3ccccc3o2)cc1)Cc1ccccc1`: the IC50 entry on Acetylcholinesterase was “Not Active”; against Cholinesterase, 55.6 µM; in experiment [6], 5.5 µM.

For the molecule `COc1ccc(C(=O)c2c(-c3cccc(OCCCCCCCN(C)Cc4ccccc4)c3)oc3ccccc23)cc1OC`, the figures for the IC50 result on Acetylcholinesterase and against Cholinesterase were “Not Active” and 2.51 µM, respectively. Also, the result on Cannabinoid receptor 1 [1] and at Cannabinoid receptor 2 [2] was inactive.

Turning to `CCN(CC)CCOc1cccc(C(=O)c2c(-c3ccc(OCCCCCCCN(C)Cc4ccccc4)cc3)oc3ccccc23)c1`, the IC50 on Acetylcholinesterase (read-out: IC50) came out at 37.1 µM; against Cholinesterase, 1.81 µM. Besides, the results for the EC50 at Cannabinoid receptor 1 [1] and on Cannabinoid receptor 2 [2] were 6.38 µM and 2.71 µM, respectively. Also, the Ki on Cannabinoid receptor 1 [1] was 2570 nM; at Cannabinoid receptor 2 [2], 690 nM. Besides, the Activity on Cannabinoid receptor 2 [3] is 77.9%; at Cannabinoid receptor 1 [5] it was 76.5%. Further, the inhibition result in experiment [4] was “Active”.

`CN(CCCCCCCOc1ccc(-c2cc3ccccc3o2)cc1)Cc1ccccc1`: the EC50 on Cannabinoid receptor 1 [1] was 6.95 µM; at Cannabinoid receptor 2 [2] it was above 10 µM. Also, the Ki at Cannabinoid receptor 1 [1] is 2800 nM; on Cannabinoid receptor 2 [2] it was above 10000 nM. The Activity on Cannabinoid receptor 2 [3] was found to be 21.8%; on Cannabinoid receptor 1 [5], 57.8%.

Usually IC50 stands for the concentration that gives 50% inhibition. As usually defined, the EC50 is the concentration needed to bring the measured effect to its halfway point. Usually Ki stands for a measure of affinity in units of concentration, obtained from inhibition or displacement. By inhibition is commonly meant the percentage by which the read-out fell short of the control.
